Values after ≈ are worked out from the molar mass of the structure shown.
What was measured:
Assay type in all cases: functional
[1] = test system: Staphylococcus aureus; experiment: Antimicrobial activity against SCCmec type II vancomycin-intermediate Staphylococcus aureus isolate 6zjsau7 by agar dilution method
How it was run: (§1)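 Agar-dilution MICs were measured on a subset of 200 blood MRSA isolates from China. Agents: oxacillin, rifampin, gentamicin, levofloxacin, erythromycin, vancomycin, teicoplanin, tigecycline, ceftobiprole and linezolid. Phenotype came from the PAP-AUC ratio of each isolate to S. aureus Mu3 (VSSA <0.9; hVISA 0.9 to 1.3; VISA ≥1.3), read on BHI agar with 0 to 8.0 mg/liter vancomycin after 48 h at 35°C.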

[2] = test system: Staphylococcus aureus; experiment: Antimicrobial activity against heterogeneous vancomycin-intermediate Staphylococcus aureus assessed as susceptible isolates by agar dilution method
How it was run: (§2)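 MICs by agar dilution for all 200 MRSA blood isolates (oxacillin, rifampin, gentamicin, levofloxacin, erythromycin, vancomycin, teicoplanin, tigecycline, ceftobiprole, linezolid). Isolates were grouped by PAP-AUC ratio against S. aureus Mu3: below 0.9 VSSA, 0.9 to 1.3 hVISA, 1.3 or more VISA.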

[3] = test system: Staphylococcus aureus; experiment: Antimicrobial activity against SCCmec type III vancomycin-intermediate Staphylococcus aureus isolate sh07043 by agar dilution method; how it was run: as §1
[4] = test system: Staphylococcus aureus; experiment: Antimicrobial activity against SCCmec type III vancomycin-intermediate Staphylococcus aureus isolate gs07022 by agar dilution method; how it was run: as §1
[5] = test system: Staphylococcus aureus; experiment: Antimicrobial activity against heterogeneous vancomycin-susceptible Staphylococcus aureus assessed as intermediate isolates by agar dilution method
[6] = test system: Staphylococcus aureus; experiment: Antimicrobial activity against SCCmec type III vancomycin-intermediate Staphylococcus aureus isolate 13b16 by agar dilution method; how it was run: as §1
[7] = test system: Staphylococcus aureus; experiment: Antimicrobial activity against SCCmec type III vancomycin-intermediate Staphylococcus aureus isolate b3k2345 by agar dilution method; how it was run: as §1
[8] = test system: Staphylococcus aureus; experiment: Antimicrobial activity against SCCmec type IV vancomycin-intermediate Staphylococcus aureus isolate 06b41 by agar dilution method; how it was run: as §1
[9] = test system: Staphylococcus aureus; experiment: Antimicrobial activity against vancomycin-susceptible Staphylococcus aureus assessed as growth inhibition at 2 times MIC; set-up: scale not given: the % may be the effect or the level left
[10] = test system: Staphylococcus aureus; experiment: Antimicrobial activity against heterogeneous vancomycin-intermediate Staphylococcus aureus assessed as growth inhibition at MIC; set-up: scale not given: the % may be the effect or the level left
[11] = test system: Staphylococcus aureus; experiment: Antimicrobial activity against vancomycin-susceptible Staphylococcus aureus assessed as growth inhibition at 0.5 times MIC; set-up: scale not given: the % may be the effect or the level left
[12] = test system: Staphylococcus aureus; experiment: Antimicrobial activity against SCCmec type III vancomycin-intermediate Staphylococcus aureus isolate gz06051 by agar dilution method; how it was run: as §1
[13] = test system: Staphylococcus aureus; experiment: Antimicrobial activity against SCCmec type II vancomycin-intermediate Staphylococcus aureus isolate 07b63 by agar dilution method; how it was run: as §1
[14] = test system: Staphylococcus aureus; experiment: Antimicrobial activity against heterogeneous vancomycin-intermediate Staphylococcus aureus assessed as growth inhibition at 0.5 times MIC; set-up: scale not given: the % may be the effect or the level left
[15] = test system: Staphylococcus aureus; experiment: Antimicrobial activity against heterogeneous vancomycin-intermediate Staphylococcus aureus assessed as growth inhibition at 4 times MIC; set-up: scale not given: the % may be the effect or the level left
[16] = test system: Staphylococcus aureus; experiment: Antimicrobial activity against SCCmec type III vancomycin-intermediate Staphylococcus aureus isolate b5k3529 by agar dilution method; how it was run: as §1
[17] = test system: Staphylococcus aureus; experiment: Antimicrobial activity against heterogeneous vancomycin-intermediate Staphylococcus aureus assessed as growth inhibition at 0.125 times MIC; set-up: scale not given: the % may be the effect or the level left
[18] = test system: Staphylococcus aureus; experiment: Antimicrobial activity against vancomycin-susceptible Staphylococcus aureus assessed as growth inhibition at 16 times MIC; set-up: scale not given: the % may be the effect or the level left
[19] = test system: Staphylococcus aureus; experiment: Antimicrobial activity against SCCmec type III vancomycin-intermediate Staphylococcus aureus isolate 15b52 by agar dilution method; how it was run: as §1
[20] = test system: Staphylococcus aureus; experiment: Antimicrobial activity against heterogeneous vancomycin-susceptible Staphylococcus aureus assessed as susceptible isolates by agar dilution method; how it was run: as §2
[21] = test system: Staphylococcus aureus; experiment: Antimicrobial activity against SCCmec type II vancomycin-intermediate Staphylococcus aureus isolate 4sy32 by agar dilution method; how it was run: as §1
[22] = test system: Staphylococcus aureus; experiment: Antimicrobial activity against heterogeneous vancomycin-intermediate Staphylococcus aureus by agar dilution method; how it was run: as §1
[23] = test system: Staphylococcus aureus; experiment: Antimicrobial activity against SCCmec type III vancomycin-intermediate Staphylococcus aureus isolate 5zjsau3 by agar dilution method; how it was run: as §1
[24] = test system: Staphylococcus aureus; experiment: Antimicrobial activity against vancomycin-susceptible Staphylococcus aureus assessed as growth inhibition at MIC; set-up: scale not given: the % may be the effect or the level left
[25] = test system: Staphylococcus aureus; experiment: Antimicrobial activity against vancomycin-susceptible Staphylococcus aureus assessed as growth inhibition at 0.25 times MIC; set-up: scale not given: the % may be the effect or the level left
[26] = test system: Staphylococcus aureus; experiment: Antimicrobial activity against heterogeneous vancomycin-intermediate Staphylococcus aureus assessed as growth inhibition at 16 times MIC; set-up: scale not given: the % may be the effect or the level left
[27] = test system: Staphylococcus aureus; experiment: Antimicrobial activity against SCCmec type III vancomycin-intermediate Staphylococcus aureus isolate b6k1642 by agar dilution method; how it was run: as §1
[28] = test system: Staphylococcus aureus; experiment: Antimicrobial activity against SCCmec type III vancomycin-intermediate Staphylococcus aureus isolate b4k6307 by agar dilution method; how it was run: as §1
[29] = test system: Staphylococcus aureus; experiment: Antimicrobial activity against SCCmec type II vancomycin-intermediate Staphylococcus aureus isolate sh06024 by agar dilution method; how it was run: as §1
[30] = test system: Staphylococcus aureus; experiment: Antimicrobial activity against heterogeneous vancomycin-intermediate Staphylococcus aureus assessed as intermediate isolates by agar dilution method; how it was run: as §2
[31] = test system: Staphylococcus aureus; experiment: Antimicrobial activity against SCCmec type III vancomycin-intermediate Staphylococcus aureus isolate 11b091 by agar dilution method; how it was run: as §1
[32] = test system: Staphylococcus aureus; experiment: Antimicrobial activity against SCCmec type III vancomycin-intermediate Staphylococcus aureus isolate b5k3578 by agar dilution method; how it was run: as §1
[33] = test system: Staphylococcus aureus; experiment: Antimicrobial activity against SCCmec type II vancomycin-intermediate Staphylococcus aureus isolate 4sy39 by agar dilution method; how it was run: as §1
[34] = test system: Staphylococcus aureus; experiment: Antimicrobial activity against heterogeneous vancomycin-intermediate Staphylococcus aureus assessed as growth inhibition at 2 times MIC; set-up: scale not given: the % may be the effect or the level left
[35] = test system: Staphylococcus aureus; experiment: Antimicrobial activity against SCCmec type III vancomycin-intermediate Staphylococcus aureus isolate b6k7974 by agar dilution method; how it was run: as §1
[36] = test system: Staphylococcus aureus; experiment: Antimicrobial activity against heterogeneous vancomycin-intermediate Staphylococcus aureus assessed as growth inhibition at 0.25 times MIC; set-up: scale not given: the % may be the effect or the level left
[37] = test system: Staphylococcus aureus; experiment: Antimicrobial activity against SCCmec type III vancomycin-intermediate Staphylococcus aureus isolate xa07029 by agar dilution method; how it was run: as §1
[38] = test system: Staphylococcus aureus; experiment: Antimicrobial activity against vancomycin-susceptible Staphylococcus aureus assessed as growth inhibition at 0.125 times MIC; set-up: scale not given: the % may be the effect or the level left
[39] = test system: Staphylococcus aureus; experiment: Antimicrobial activity against SCCmec type III vancomycin-intermediate Staphylococcus aureus isolate bd4768 by agar dilution method; how it was run: as §1
[40] = test system: Staphylococcus aureus; experiment: Antimicrobial activity against vancomycin-intermediate Staphylococcus aureus by agar dilution method; how it was run: as §1
[41] = test system: Staphylococcus aureus; experiment: Antimicrobial activity against SCCmec type III vancomycin-intermediate Staphylococcus aureus isolate gz06040 by agar dilution method; how it was run: as §1
[42] = test system: Staphylococcus aureus; experiment: Antimicrobial activity against vancomycin-susceptible Staphylococcus aureus by agar dilution method; how it was run: as §1
[43] = test system: Staphylococcus aureus; experiment: Antimicrobial activity against SCCmec type III vancomycin-intermediate Staphylococcus aureus isolate b2k3421 by agar dilution method; how it was run: as §1
[44] = test system: Staphylococcus aureus; experiment: Antimicrobial activity against SCCmec type III vancomycin-intermediate Staphylococcus aureus isolate gz07030 by agar dilution method; how it was run: as §1
[45] = test system: Staphylococcus aureus; experiment: Antimicrobial activity against SCCmec type III vancomycin-intermediate Staphylococcus aureus isolate b3k5923 by agar dilution method; how it was run: as §1
[46] = test system: Staphylococcus aureus; experiment: Antimicrobial activity against SCCmec type III vancomycin-intermediate Staphylococcus aureus isolate zj07028 by agar dilution method; how it was run: as §1
[47] = test system: Staphylococcus aureus; experiment: Antimicrobial activity against vancomycin-susceptible Staphylococcus aureus assessed as growth inhibition at 4 times MIC; set-up: scale not given: the % may be the effect or the level left
[48] = test system: Staphylococcus aureus; experiment: Antimicrobial activity against SCCmec type II vancomycin-intermediate Staphylococcus aureus isolate b2k4781 by agar dilution method; how it was run: as §1

Nc1nc(/C(=N/O)C(=O)N[C@@H]2C(=O)N3C(C(=O)O)=C(/C=C4\CCN([C@@H]5CCNC5)C4=O)CS[C@H]23)ns1 [CEFTOBIPROLE]
MIC [1]: 4 µg/mL (≈ 7.48 µM)
Activity [2]: 100%
MIC [3]: 2 µg/mL (≈ 3.74 µM)
MIC [4]: 1 µg/mL (≈ 1.87 µM)
Activity [5]: 0%
MIC [6]: 1 µg/mL (≈ 1.87 µM)
MIC [7]: 2 µg/mL (≈ 3.74 µM)
MIC [8]: 1 µg/mL (≈ 1.87 µM)
Activity [9]: 100%
Activity [10]: 33.3%
Activity [11]: 4.62%
MIC [12]: 2 µg/mL (≈ 3.74 µM)
MIC [13]: 1 µg/mL (≈ 1.87 µM)
Activity [14]: 11.1%
Activity [15]: 100%
MIC [16]: 2 µg/mL (≈ 3.74 µM)
Activity [17]: 0%
Activity [18]: 100%
MIC [19]: 2 µg/mL (≈ 3.74 µM)
Activity [20]: 100%
MIC [21]: 0.5 µg/mL (≈ 0.935 µM)
MIC50 [22]: 2 µg/mL (≈ 3.74 µM)
MIC90 [22]: 2 µg/mL (≈ 3.74 µM)
MIC [23]: 0.5 µg/mL (≈ 0.935 µM)
Activity [24]: 27.2%
Activity [25]: 2.31%
Activity [26]: 100%
MIC [27]: 2 µg/mL (≈ 3.74 µM)
MIC [28]: 1 µg/mL (≈ 1.87 µM)
MIC [29]: 2 µg/mL (≈ 3.74 µM)
Activity [30]: 0%
MIC [31]: 2 µg/mL (≈ 3.74 µM)
MIC [32]: 2 µg/mL (≈ 3.74 µM)
MIC [33]: 0.5 µg/mL (≈ 0.935 µM)
Activity [34]: 96.3%
MIC [35]: 2 µg/mL (≈ 3.74 µM)
Activity [36]: 0%
MIC [37]: 2 µg/mL (≈ 3.74 µM)
Activity [38]: 0%
MIC [39]: 2 µg/mL (≈ 3.74 µM)
MIC [40]: 0.5 µg/mL (≈ 0.935 µM)
MIC [41]: 1 µg/mL (≈ 1.87 µM)
MIC50 [42]: 2 µg/mL (≈ 3.74 µM)
MIC90 [42]: 2 µg/mL (≈ 3.74 µM)
MIC [43]: 2 µg/mL (≈ 3.74 µM)
MIC [44]: 2 µg/mL (≈ 3.74 µM)
MIC [45]: 2 µg/mL (≈ 3.74 µM)
MIC [46]: 2 µg/mL (≈ 3.74 µM)
Activity [47]: 100%
MIC [48]: 2 µg/mL (≈ 3.74 µM)
